Experimental data taken from ChEMBL document CHEMBL1926668, “Triazine-based vanilloid 1 receptor open channel blockers: design, synthesis, evaluation, and SAR analysis” (J Med Chem, 2011).
pIC50: −log10 of the molar value. Calls of active or inactive are those of the source. The rule behind the calls is not given here.

Experiments:
[1] = molecular target: Transient receptor potential cation channel subfamily V member 1 (Rattus norvegicus, UniProt O35433); assay: Antagonist activity at rat TRPV1 expressed in Xenopus laevis oocytes assessed as blockage of capsaicin-induced current at holding potential -60 mV by two-microelectrode voltage -clamp amplifier; assay type: functional, cell-based, Oocyte
Chain of Transient receptor potential cation channel subfamily V member 1 (O35433 whole entry): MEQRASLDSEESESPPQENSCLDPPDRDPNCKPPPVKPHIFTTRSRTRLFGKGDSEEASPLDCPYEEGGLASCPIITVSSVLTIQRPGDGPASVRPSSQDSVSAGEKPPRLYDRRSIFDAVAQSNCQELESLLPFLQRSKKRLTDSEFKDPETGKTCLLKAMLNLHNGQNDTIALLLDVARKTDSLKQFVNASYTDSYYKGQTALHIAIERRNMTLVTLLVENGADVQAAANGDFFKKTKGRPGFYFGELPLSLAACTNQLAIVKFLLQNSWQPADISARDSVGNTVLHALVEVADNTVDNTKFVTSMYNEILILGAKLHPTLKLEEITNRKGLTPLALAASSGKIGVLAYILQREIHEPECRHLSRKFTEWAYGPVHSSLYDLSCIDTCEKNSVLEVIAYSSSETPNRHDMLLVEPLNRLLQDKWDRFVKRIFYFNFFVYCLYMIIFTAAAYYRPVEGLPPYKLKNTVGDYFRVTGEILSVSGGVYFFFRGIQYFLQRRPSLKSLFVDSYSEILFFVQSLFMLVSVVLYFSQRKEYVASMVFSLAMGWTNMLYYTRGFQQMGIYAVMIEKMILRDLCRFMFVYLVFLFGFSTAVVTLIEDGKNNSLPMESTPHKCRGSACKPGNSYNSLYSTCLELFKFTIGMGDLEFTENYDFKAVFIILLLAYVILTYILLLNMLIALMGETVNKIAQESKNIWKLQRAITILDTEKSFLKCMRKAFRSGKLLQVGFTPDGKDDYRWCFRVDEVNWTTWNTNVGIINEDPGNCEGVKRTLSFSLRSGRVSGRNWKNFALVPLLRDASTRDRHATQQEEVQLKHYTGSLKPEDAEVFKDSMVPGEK

[2] = molecular target: Transient receptor potential cation channel subfamily V member 1 (Rattus norvegicus) (UniProt O35433); assay: Antagonist activity at rat TRPV1 expressed in Xenopus laevis oocytes assessed as blockage of capsaicin-induced current at holding potential -60 mV at 10 uM by two-microelectrode voltage -clamp amplifier; assay type: functional, cell-based; parameters: scale not given: the % may be the effect or the level left; conditions: Oocyte
Chain of Transient receptor potential cation channel subfamily V member 1 (Rattus norvegicus) (O35433 whole entry): as above

[3] = molecular target: Transient receptor potential cation channel subfamily V member 1 (Rattus norvegicus) (UniProt O35433); assay: Agonist activity at rat TRPV1 expressed in Xenopus laevis oocytes assessed as stimulation of capsaicin-induced current at holding potential -60 mV at 10 uM by two-microelectrode voltage -clamp amplifier; assay type: functional, cell-based; conditions: Oocyte
In short: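 Rat TRPV1-expressing Xenopus oocytes under two-electrode voltage clamp at -60 mV in Mg2+ Ringer's buffer, 20 C. Compound at 10 μM applied without capsaicin, and the inward current it activated was recorded.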

[4] = Antagonist activity at TRPM8 at 10 uM; assay type: functional; parameters: scale not given: the % may be the effect or the level left
[5] = Selectivity ratio of IC50 for TRPM8 to IC50 for rat TRVP1
[6] = molecular target: Transient receptor potential cation channel subfamily V member 1 (Rattus norvegicus) (UniProt O35433); assay: Antagonist activity at rat TRPV1 expressed in Xenopus laevis oocytes assessed as blockage of capsaicin-induced current at negative membrane potentials and 10 uM by two-microelectrode voltage -clamp amplifier; conditions: Oocyte
[7] = molecular target: Transient receptor potential cation channel subfamily V member 1 (Rattus norvegicus) (UniProt O35433); assay: Competitive inhibition of rat TRPV1 expressed in Xenopus laevis oocytes; assay type: cell-based; conditions: Oocyte
[8] = Antagonist activity at NMDAR at 1 uM; assay type: functional; parameters: scale not given: the % may be the effect or the level left
[9] = Antagonist activity at NMDAR at 10 uM; assay type: functional; parameters: scale not given: the % may be the effect or the level left
[10] = Antagonist activity at NMDAR; assay type: functional
[11] = Selectivity ratio of IC50 for NMDAR to IC50 for rat TRVP1
[12] = molecular target: Transient receptor potential cation channel subfamily V member 1 (Rattus norvegicus) (UniProt O35433); assay: Antagonist activity at rat TRPV1 expressed in Xenopus laevis oocytes assessed as blockage of capsaicin-induced current at depolarizing membrane potential and 10 uM by two-microelectrode voltage -clamp amplifier; assay type: functional, cell-based; conditions: Oocyte
In short: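 Voltage-dependence protocol in rat TRPV1 oocytes, Mg2+ Ringer's, 20 C. Currents were evoked by 10 μM capsaicin with a linear ramp from -60 to +60 mV over 5 s (25 mV/s), with or without 10 μM compound. Leak current measured without agonist was subtracted. Fractional block was plotted against voltage and fitted to the Woodhull model.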

[13] = Antagonist activity at TRPM8; assay type: functional
[14] = Antagonist activity at TRPM8 at 1 uM; assay type: functional; parameters: scale not given: the % may be the effect or the level left

Row | SMILES | pIC50 [1] | other results
1 | CN(C)CCCNc1nc(N2CCc3c([nH]c4ccccc34)C2)nc(N2CCc3c([nH]c4ccccc34)C2)n1 | 5.15 | 
2 | CN(C)CCNc1nc(NCCc2ccc(Cl)cc2)nc(NCCc2ccc(Cl)cc2)n1 | 5.17 | 
3 | CCN(CC)CCCNCC(=O)N(CCc1ccc(Cl)cc1Cl)CC(=O)N(CCc1ccc(Cl)cc1Cl)CC(N)=O |  | Activity [2]: 99%
4 | CN(C)CCCNc1nc(NCc2ccc3c(c2)OCO3)nc(NCc2ccc3c(c2)OCO3)n1 | 5.30 | 
5 | CN1CCN(Nc2nc(NCCc3ccc(Cl)cc3)nc(NCCc3ccc(Cl)cc3)n2)CC1 | 5.19 | 
6 | CN(C)CCCNc1nc(NCCC2=CCCCC2)nc(NCCC2=CCCCC2)n1 | 3.66 | 
7 | CN1CCCC1CCN1CC(=O)N(CCc2ccc(Cl)cc2Cl)C(CC(=O)N(CCc2ccc(Cl)cc2Cl)CC(N)=O)C1=O (configuration not stated) |  | Activity [2]: 3%
8 | CN1CCCC1CCNCC(=O)N(CCc1ccc(Cl)cc1Cl)CC(=O)N(CCc1ccc(Cl)cc1Cl)CC(N)=O (configuration not stated) |  | Activity [2]: 99%
9 | CN(C)CCN1CCN(c2nc(NCCc3ccc(F)cc3)nc(NCCc3ccc(F)cc3)n2)CC1 | 4.73 | Activity [3]: Active
10 | CN(C)CCOCCNc1nc(NCCc2ccc(F)cc2)nc(NCCc2ccc(F)cc2)n1 | 5.15 | 
11 | CCN(CC)CCCN1CC(=O)N(CCc2ccc(Cl)cc2Cl)C(CC(=O)N(CCc2ccc(Cl)cc2Cl)CC(N)=O)C1=O (configuration not stated) |  | Activity [2]: 3%
12 | NC(=O)CN(CCc1ccc(Cl)cc1Cl)C(=O)CN(CCc1ccc(Cl)cc1Cl)C(=O)CNCCCO |  | Activity [2]: 32%
13 | N=C(N)NCCCCN(CC(N)=O)C(=O)CC1C(=O)N(CCc2ccc(Cl)cc2)CC(=O)N1CCc1ccc(Cl)cc1 (configuration not stated) |  | Activity [2]: 55%
14 | CN(C)CCCNCC(=O)N(CCc1ccc(Cl)cc1Cl)CC(=O)N(CCc1ccc(Cl)cc1Cl)CC(N)=O |  | Activity [2]: 55%
15 | CN(C)CCCNCC(=O)N(CCc1ccc(Cl)cc1)CC(=O)N(CCc1ccc(Cl)cc1)CC(N)=O |  | Activity [2]: 45%
16 | CN(C)CCCOc1nc(NCCc2ccc(F)cc2)nc(NCCc2ccc(F)cc2)n1 | 5.21 | 
17 | CN1CCCC1CCN(CC(N)=O)C(=O)CC1C(=O)N(CCc2ccc(Cl)cc2Cl)CC(=O)N1CCc1ccc(Cl)cc1Cl (configuration not stated) |  | Activity [2]: 40%
18 | CN1CCCC1CCN1CC(=O)N(CCc2ccccc2)C(CC(=O)N(CCc2ccc(Cl)cc2Cl)CC(N)=O)C1=O (configuration not stated) |  | Activity [2]: 28%
19 | CN(C)CCCNc1nc(N2CCN(C(c3ccc(F)cc3)c3ccc(F)cc3)CC2)nc(N2CCN(C(c3ccc(F)cc3)c3ccc(F)cc3)CC2)n1 | 4.25 | 
20 | CCCCNCC(=O)N(CCc1ccc(Cl)cc1Cl)CC(=O)N(CCc1ccc(Cl)cc1Cl)CC(N)=O |  | Activity [2]: 34%
21 | CCCCNc1nc(NCc2ccc(C(=O)O)cc2)nc(NCc2ccc(C(=O)O)cc2)n1 | 3.64 | 
22 | COC(=O)c1ccc(CNc2nc(NCCCN(C)C)nc(NCc3ccc(C(=O)OC)cc3)n2)cc1 | 4.16 | 
23 | N=C(N)NCCCCN(CC(N)=O)C(=O)CC1C(=O)N(CCc2ccc(Cl)cc2Cl)CC(=O)N1CCc1ccc(Cl)cc1Cl (configuration not stated) |  | Activity [2]: 30%
24 | CN(C)CCCNc1nc(NCc2ccc(C(=O)O)cc2)nc(NCc2ccc(C(=O)O)cc2)n1 | 3.75 | 
25 | CN1CCC(N2CCN(c3nc(NCCc4ccc(F)cc4)nc(NCCc4ccc(F)cc4)n3)CC2)CC1 | 4.15 | 

The remaining compounds from weak to strong by pIC50 [1], led by results:

Row | pIC50 [1] | SMILES | other results
26 | 5.48 | CN(C)CCCNc1nc(NCc2ccc(F)cc2F)nc(NCc2ccc(F)cc2F)n1 | 
27 | 5.51 | CN(C)CCCNc1nc(NCc2ccc(F)cc2)nc(NCc2ccc(F)cc2)n1 | 
28 | 5.58 | CN(C)CCCNc1nc(NCc2ccc(Cl)cc2)nc(NCc2ccc(Cl)cc2)n1 | 
29 | 5.63 | CN(C)CCCNc1nc(NCCc2c[nH]c3ccccc23)nc(NCCc2c[nH]c3ccccc23)n1 | 
30 | 5.79 | CN(C)CCCNc1nc(NCCc2ccc([N+](=O)[O-])cc2)nc(NCCc2ccc([N+](=O)[O-])cc2)n1 | 
31 | 5.92 | CN(C)CCCNc1nc(NCCc2ccc(Cl)cc2Cl)nc(NCCc2ccc(Cl)cc2Cl)n1 | 
32 | 5.92 | CN1CCCC1CCNc1nc(NCCc2ccc(Cl)cc2)nc(NCCc2ccc(Cl)cc2)n1 (configuration not stated) | 
33 | 6.01 | COc1ccc(CCNc2nc(NCCCN(C)C)nc(NCCc3ccc(OC)cc3)n2)cc1 | 
34 | 6.02 | NCCN1CCN(c2nc(NCCc3ccc(Cl)cc3)nc(NCCc3ccc(Cl)cc3)n2)CC1 | 
35 | 6.08 | CN(C)CCCNc1nc(NCc2ccc(Cl)cc2Cl)nc(NCc2ccc(Cl)cc2Cl)n1 | 
36 | 6.17 | CN(C)CCCNc1nc(NCCc2ccccc2)nc(NCCc2ccccc2)n1 | 
37 | 6.18 | CN(C)CCCNc1nc(NCc2ccc(C(F)(F)F)cc2)nc(NCc2ccc(C(F)(F)F)cc2)n1 | 
38 | 6.26 | NC(N)=NCCCCNc1nc(NCCc2ccc(F)cc2)nc(NCCc2ccc(F)cc2)n1 | 
39 | 6.30 | CN(C)CCCNc1nc(NCCc2ccc(Cl)cc2)nc(NCCc2ccc(Cl)cc2)n1 | Activity [3]: Active
40 | 6.35 | CN(C)CCCNc1nc(NCCc2ccccc2F)nc(NCCc2ccccc2F)n1 | 
41 | 6.52 | CN(C)CCCNc1nc(NCCc2cccc(F)c2)nc(NCCc2cccc(F)c2)n1 | 
42 | 7.00 | CN(C)CCCCCNc1nc(NCCc2ccc(F)cc2)nc(NCCc2ccc(F)cc2)n1 | 
43 | 7.30 | CN(C)CCCNc1nc(NCCc2ccc(F)cc2)nc(NCCc2ccc(F)cc2)n1 | Activity [4]: 55%; Ratio IC50 [5]: 150; Activity [6]: Active; inhibition [7]: inactive; Activity [8]: 25%; Activity [3]: inactive; Activity [9]: 51%; pIC50 [10]: 5.04; Ratio IC50 [11]: 150; Activity [12]: inactive; pIC50 [13]: 5.12; Activity [14]: 37%
